PubChem BioAssay
Activity calls are given as the source filed them.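 The calls were made as follows, unless noted: active = viability loss from added drug above about 55%, and viability with drug at most 40%, in both replicates (limit read from the data, passing the limit was not always enough); inconclusive = both conditions met in only one replicate; inactive = neither replicate meets both conditions.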

How the values were obtained:
[1] = reducers of endogenous Her2 protein level, primary screen, SKBR3 breast tumor cells, AlphaScreen, ATP viability (AID 461;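 active = Her2 level under about 52% in both replicate screens, with viability over 70% of control, limit read from the data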;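 as to Her2 level: lower value means less Her2 protein in the cells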;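 as to viability: percent of carrier control wells set as 100% viability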); settings: 18-24 h, measured here: SKBR3 viability, ATP luminescence, at 10 µM
[2] = target: Receptor tyrosine-protein kinase erbB-2 (Homo sapiens) (UniProt P04626); assay: as above; settings: 18-24 h, at 10 µM, stronger effect = lower value
Chain of Receptor tyrosine-protein kinase erbB-2 (Homo sapiens) (P04626 whole entry, looked up): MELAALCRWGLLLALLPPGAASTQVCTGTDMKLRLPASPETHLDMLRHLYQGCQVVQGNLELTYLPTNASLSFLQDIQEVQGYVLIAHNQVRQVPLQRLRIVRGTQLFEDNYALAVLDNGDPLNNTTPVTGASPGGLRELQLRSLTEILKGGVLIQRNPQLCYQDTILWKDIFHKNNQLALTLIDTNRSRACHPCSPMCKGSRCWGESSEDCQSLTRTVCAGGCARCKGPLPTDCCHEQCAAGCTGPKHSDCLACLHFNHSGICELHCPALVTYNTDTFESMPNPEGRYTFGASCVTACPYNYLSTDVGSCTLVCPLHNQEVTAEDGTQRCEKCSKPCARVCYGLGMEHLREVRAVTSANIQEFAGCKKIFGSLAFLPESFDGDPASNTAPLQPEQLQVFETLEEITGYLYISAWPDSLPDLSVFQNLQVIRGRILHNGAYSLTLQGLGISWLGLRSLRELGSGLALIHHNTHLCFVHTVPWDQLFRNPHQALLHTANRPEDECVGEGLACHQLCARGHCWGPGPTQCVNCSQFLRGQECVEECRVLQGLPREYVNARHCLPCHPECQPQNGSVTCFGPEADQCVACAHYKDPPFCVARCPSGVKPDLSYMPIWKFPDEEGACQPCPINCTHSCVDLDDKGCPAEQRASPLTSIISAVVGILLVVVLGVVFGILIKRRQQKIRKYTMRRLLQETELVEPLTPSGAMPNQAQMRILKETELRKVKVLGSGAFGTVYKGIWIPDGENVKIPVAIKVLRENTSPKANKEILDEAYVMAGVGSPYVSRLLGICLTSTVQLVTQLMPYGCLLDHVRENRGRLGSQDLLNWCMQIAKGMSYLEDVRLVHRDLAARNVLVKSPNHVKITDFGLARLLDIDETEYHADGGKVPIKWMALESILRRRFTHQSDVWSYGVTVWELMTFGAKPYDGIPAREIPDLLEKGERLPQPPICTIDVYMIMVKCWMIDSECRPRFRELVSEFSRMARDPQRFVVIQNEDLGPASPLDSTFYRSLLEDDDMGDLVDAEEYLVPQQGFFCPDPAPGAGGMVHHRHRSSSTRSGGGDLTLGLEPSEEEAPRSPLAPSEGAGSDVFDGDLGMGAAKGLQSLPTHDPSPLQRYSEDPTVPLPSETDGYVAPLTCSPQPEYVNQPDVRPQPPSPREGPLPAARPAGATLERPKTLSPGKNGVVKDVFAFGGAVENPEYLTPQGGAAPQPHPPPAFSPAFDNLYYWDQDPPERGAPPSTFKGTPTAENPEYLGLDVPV

[3] = SK-BR-3 cell growth inhibitors, pilot screen, 24 h, human (AID 572;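 active = viability at or below 10% of carrier control in both of two separate runs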;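 also: compound exposure lasted between 18 and 24 h rather than exactly 24 h; 100% = carrier-treated control wells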); settings: SK-BR-3 viability, CellTiter-Glo luminescence, at 10 µM, stronger effect = lower value
[4] = HUVEC growth inhibition – cell-based, human, primary screen (AID 575;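 active = viability at or below 30% in both replicate assays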;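 also: 100% = median of untreated cell wells with 0.1% DMSO on each plate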); settings: HUVEC proliferation, CellTiter-Glo luminescence, 72 h; at 10 µM; stronger effect = lower value
Summary of the method: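 Timing: 72 h treatment at 37 °C; material: HUVEC primary cells; technique: CellTiter-Glo luminescence measuring cellular ATP; controls: vehicle and MePR control wells; measure: percent of median DMSO-control luminescence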

[5] = growth inhibitors of H69AR lung tumor, primary screen, human, duplicate replicates (AID 580;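 active = viability at or under a set limit in both replicates, limit being median viability minus 3 SD, cut at about 48% in these data, passing the limit was not always enough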;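 also: 100% = mean luminescence of untreated wells and 0% = no signal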); settings: H69AR lung tumor cells viability, ATP luminescence, 72 h; at 10 µM; stronger effect = lower value
[6] = reversal of MRP1-mediated doxorubicin resistance, pilot screen, H69AR cells, doxorubicin co-treatment (AID 601); settings: CellTiter-Glo, 72 h, at 10 µM; for differential viability (reversal): stronger effect = higher value
[7] = 384-well plate pilot, post-Golgi transport modulator project, inhibition of yeast transport mutant growth (AID 636; in the data active = inhibition above about 31%); settings: absorbance 615 nm, about 18 h, stronger effect = higher value
[8] = growth suppression of yeast trafficking mutant, preliminary HTS, modulators of trafficking downstream of Golgi apparatus project, 1536-format plate, OD 615 nm (AID 637; in the data active = inhibition above about 30%); settings: yeast transport mutant growth, absorbance 615 nm, 18 h; stronger effect = higher value
[9] = H69AR cells + 2 uM doxorubicin, measured here: viability with 2 uM doxorubicin, stronger effect = lower value
[10] = H69AR cells, compound alone cytotoxicity

| SMILES | viability [1] | Her2 level [2] | viability [3] | viability [4] | viability [5] | differential viability (reversal) ([6]; H69AR cells + 2 uM doxorubicin) | viability [6, 9] | viability [6, 10] | inhibition [7] | inhibition [8] |
| --- | --- | --- | --- | --- | --- | --- | --- | --- | --- | --- |
| COc1cc(CN2CCSCC2)cc(OC)c1OC | 89.5% | 150% (inactive) | 89.5% (inactive) | 88.8% (inactive) | 109% (inactive) | 21% (inactive) | 87.7% | 109% | -0.65% (inactive) | -1.83% (inactive) |
| COc1ccc(CCNc2oc(-c3ccccc3OC)nc2C#N)cc1 | 88% | 106% (inactive) | 88% (inactive) | 86.4% (inactive) | 95.2% (inactive) | 0.34% (inactive) | 94.8% | 95.2% | -1.43% (inactive) | -11% (inactive) |
| CCn1c(SCC(=O)Nc2cc(C)on2)nc2sc3c(c2c1=O)CCCC3 | 91% | 76.5% (inactive) | 91% (inactive) | 84.5% (inactive) | 12.6% (active) | 2.02% (inactive) | 10.6% | 12.6% | -4.93% (inactive) | 7.78% (inactive) |
| COc1ccc(C(=O)CSc2nc(C)cc(=O)[nH]2)cc1 | 99.5% | 87.5% (inactive) | 99.5% (inactive) | 99.7% (inactive) | 101% (inactive) | 10% (inactive) | 91.4% | 101% | -3.2% (inactive) | 2.1% (inactive) |
| O=C(O)c1ccccc1C(=O)Nc1ccccc1 | 121% | 124% (inactive) | 121% (inactive) | 103% (inactive) | 105% (inactive) | 12.1% (inactive) | 92.8% | 105% | -6.97% (inactive) | -2.13% (inactive) |
| CCn1c(CNc2ccc(C)cc2)nnc1SCC(=O)NCc1ccccc1 | 89% | 100% (inactive) | 89% (inactive) | 91.1% (inactive) | 86.6% (inactive) | -0.975% (inactive) | 87.6% | 86.6% | 0.13% (inactive) | 3.93% (inactive) |
| Cc1c(/C(O)=C2/C(=O)C(=O)N(CCN3CCOCC3)C2c2cccs2)cnn1-c1ccccc1 (stereo not given) | 88% | 114% (inactive) | 88% (inactive) | 116% (inactive) | 96.2% (inactive) | 1.22% (inactive) | 95% | 96.2% | -0.79% (inactive) | 0.16% (inactive) |
| Fc1cccc2sc(Nc3nnc(-c4ccco4)o3)nc12 | 109% | 37% (active) | 109% (inactive) | 57.3% (inactive) | 41.2% (active) | -21.4% (inactive) | 62.6% | 41.2% | -0.4% (inactive) | 0% (inactive) |
| Oc1ccc(N2CCN(C(c3cccnc3)c3nnnn3Cc3ccccc3)CC2)cc1 (stereo not given) | 85% | 92% (inactive) | 85% (inactive) | 83.5% (inactive) | 90.2% (inactive) | -2.76% (inactive) | 92.9% | 90.2% | -4.74% (inactive) | -2% (inactive) |
| CCOC(=O)N1CCC(NC(=O)CCC(=O)N2CC(C)Oc3ccc(Cl)cc32)CC1 (stereo not given) | 104% | 96% (inactive) | 104% (inactive) | 94.6% (inactive) | 92.5% (inactive) | 6.71% (inactive) | 85.8% | 92.5% | -5.53% (inactive) | -9.33% (inactive) |
| Cc1nnc(SC(=O)N2c3ccccc3Sc3ccccc32)s1 | 114% | 6.5% (active) | 114% (inactive) | 13.2% (active) | 1.79% (active) | 0.105% (inactive) | 1.69% | 1.79% | 54% (active) | 8.67% (inactive) |
| CCOC(=O)C1CCCN(Cc2nc(N)nc(Nc3ccccc3)n2)C1 (stereo not given) | 100% | 87% (inactive) | 100% (inactive) | 92.8% (inactive) | 91.1% (inactive) | 5.62% (inactive) | 85.5% | 91.1% | 1.05% (inactive) | 0.32% (inactive) |
| N#C[C@@H]1[C@@H]2C(=O)N(c3ccc4c(c3)OCCO4)C(=O)[C@@H]2C2c3ccccc3C=CN21 (stereo not given in full) | 84.5% | 72% (inactive) | 84.5% (inactive) | 95.8% (inactive) | 92.8% (inactive) | -0.82% (inactive) | 93.6% | 92.8% | -0.53% (inactive) | -5.48% (inactive) |
| Cc1ccc(S(=O)(=O)NCCNC(=O)C2CCCNC2=O)cc1 (stereo not given) | 93.5% | 86.5% (inactive) | 93.5% (inactive) | 103% (inactive) | 105% (inactive) | 12% (inactive) | 92.9% | 105% | -4.67% (inactive) | 1.8% (inactive) |
| Cc1cc2c(c(=O)o1)C(C13C=CC(CC1)C3)C(C#N)=C(N)O2 (stereo not given) | 124% | 94.5% (inactive) | 124% (inactive) | 90.1% (inactive) | 99.8% (inactive) | 13.2% (inactive) | 86.6% | 99.8% | -6.4% (inactive) | -5.97% (inactive) |
| Cc1ccc(C2/C(=C(/O)c3cnn(-c4ccccc4)c3C)C(=O)C(=O)N2CCN2CCOCC2)o1 (stereo not given) | 77.5% | 79% (inactive) | 77.5% (inactive) | 112% (inactive) | 85% (inactive) | 7.89% (inactive) | 77.1% | 85% | -4.61% (inactive) | -1.09% (inactive) |
| CC(C)(C)NC(=O)COC(=O)c1snc(C(=O)NC2CCCCC2)c1N | 86% | 75% (inactive) | 86% (inactive) | 51.9% (inactive) | 101% (inactive) | 12.7% (inactive) | 88.1% | 101% | -0.95% (inactive) | 1.59% (inactive) |
| Cn1cccc1Cc1nnc(SCC(N)=O)n1-c1ccc(F)cc1 | 88% | 94.5% (inactive) | 88% (inactive) | 98.5% (inactive) | 99.8% (inactive) | 12.2% (inactive) | 87.6% | 99.8% | -1.28% (inactive) | 1.33% (inactive) |
| COCCNC(=O)CCCCCN1C(=O)CCC1=O | 108% | 79.5% (inactive) | 108% (inactive) | 105% (inactive) | 94.8% (inactive) | 10.4% (inactive) | 84.4% | 94.8% | -8.65% (inactive) | 4.76% (inactive) |
| O=C1c2ccccc2C(Nc2ccc3nc(-c4cccnc4)[nH]c3c2)N1Cc1ccco1 (stereo not given) | 88.5% | 108% (inactive) | 88.5% (inactive) | 87.5% (inactive) | 91.2% (inactive) | 10.1% (inactive) | 81.1% | 91.2% | 2.44% (inactive) | -4.17% (inactive) |
| COC(=O)C1C(=O)C2=C(CC1C)NC(=O)CC2c1ccccc1 (stereo not given) | 102% | 97% (inactive) | 102% (inactive) | 91.7% (inactive) | 103% (inactive) | 15.2% (inactive) | 87.9% | 103% | -3.55% (inactive) | 5.33% (inactive) |
| CC(=O)Nc1ccc(-c2nn[nH]n2)cc1Cl | 87% | 89% (inactive) | 87% (inactive) | 104% (inactive) | 104% (inactive) | 8.39% (inactive) | 95.6% | 104% | -1.6% (inactive) | -2.9% (inactive) |
| CC(C)c1nc(N2CCN(C(=O)c3ccco3)CC2)c2c3c(sc2n1)CCCC3 | 76.5% | 94% (inactive) | 76.5% (inactive) | 66.4% (inactive) | 79.5% (inactive) | 1.06% (inactive) | 78.5% | 79.5% | -0.53% (inactive) | 20.9% (inactive) |
| Cc1cc2ncn(S(=O)(=O)c3ccc(S(=O)(=O)N4CCOCC4)cc3)c2cc1C | 91.5% | 91.5% (inactive) | 91.5% (inactive) | 102% (inactive) | 98.3% (inactive) | 0.945% (inactive) | 97.3% | 98.3% | -1.47% (inactive) | -7.1% (inactive) |
| CC1CCN(C(=S)c2ccccc2O)CC1 | 116% | 105% (inactive) | 116% (inactive) | 92.8% (inactive) | 89% (inactive) | -0.9% (inactive) | 89.9% | 89% | -5.2% (inactive) | -6.29% (inactive) |
| CCOc1ccccc1C1CC(=O)Nc2cc3c(cc21)OCO3 (stereo not given) | 110% | 83.5% (inactive) | 110% (inactive) | 31% (inactive) | 23.7% (active) | -37.2% (inactive) | 60.9% | 23.7% | -4.61% (inactive) | 8.17% (inactive) |
| COc1cccc(N(C(=O)c2ccco2)C(C(=O)NC2CCCC2)c2ccc(N(C)C)cc2)c1 (stereo not given) | 98% | 92.5% (inactive) | 98% (inactive) | 97.5% (inactive) | 91.8% (inactive) | 14.6% (inactive) | 77.2% | 91.8% | -5.45% (inactive) | -2.13% (inactive) |
| CCOC(=O)N1CCN(c2cc3[nH]c(=S)[nH]c3cc2F)CC1 | 112% | 83% (inactive) | 112% (inactive) | 100% (inactive) | 89.7% (inactive) | -6.7% (inactive) | 96.4% | 89.7% | -7.2% (inactive) | -2.58% (inactive) |
